Results: ChEMBL document CHEMBL1149321, “Synthesis, radiosynthesis, and biological evaluation of carbon-11 and iodine-123 labeled 2beta-carbomethoxy-3beta-[4'-((Z)-2-haloethenyl)phenyl]tropanes: candidate radioligands for in vivo imaging of the serotonin transporter” (J Med Chem, 2004)

Tests used:
[1] = system: Rattus norvegicus; test: Distribution in blood […] after intravenous administration by using [123I]-ZIET after 30 min; type: ADME, organism-based; settings: in vivo, 0.5 h
Summary of the method: (§1)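 Male Sprague–Dawley rats (200–250 g), fed ad libitum, given ~20 μCi radiotracer iv via tail-vein cannula in 0.2 mL 10% ethanol/saline under ketamine/xylazine im anesthesia. Killed at 5, 30, 60 or 120 min (n = 5; n = 4 at 120 min). Brain regions dissected, weighed, gamma-counted with dose standards, decay-corrected; mean %ID/g ± SE.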

[2] = Ratio of radioactivity in brainstem of rat brain to that of rat cerebellum after intravenous administration after 120 min; type: functional
Summary of the method: (§2)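 Male Sprague–Dawley rats (200–250 g) given ~20 μCi [123I] tracer iv in 0.2 mL 10% ethanol/saline under ketamine/xylazine; killed at 5, 30, 60, 120 min (n = 5; n = 4 at 120 min). Brain regions dissected, gamma counted, decay-corrected to %ID/g; regional uptake divided by cerebellum.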

[3] = system: Rattus norvegicus; test: Distribution of the radio labelled compound in hippocampus of rat brain after intravenous administration in presence of citalopram after 60 min; type: ADME, organism-based; settings: in vivo, 1 h
Summary of the method: (§3)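 Male Sprague–Dawley rats (200–250 g) under ketamine/xylazine anaesthesia with tail-vein cannulas. Blocker or none given 15 min before ~20 μCi [123I] tracer iv in 0.2 mL 10% ethanol/saline; blocker dose 4 mg/kg.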

[4] = system: Rattus norvegicus; test: Distribution in hippocampus of rat brain after intravenous administration by using [123I]ZIET after 30 min; type: ADME, organism-based; settings: in vivo, 0.5 h; summary of the method: as §1
[5] = Ratio of radioactivity in occipital cortex of rat brain to that of rat cerebellum after intravenous administration after 60 min; type: functional; summary of the method: as §2
[6] = Ratio of radioactivity in rest of rat brain to that of rat cerebellum after intravenous administration after 120 min; type: functional; summary of the method: as §2
[7] = system: Rattus norvegicus; test: Distribution in hypothalamus of rat brain after intravenous administration by using [123I]ZIET after 120 min; type: ADME, organism-based; settings: in vivo, 2 h; summary of the method: as §1
[8] = system: Rattus norvegicus; test: Distribution of the radio labelled compound in cerebellum of rat brain after intravenous administration in presence of citalopram after 60 min; type: ADME, organism-based; settings: in vivo, 1 h; summary of the method: as §3
[9] = system: Rattus norvegicus; test: Distribution in thyroid of rat brain after intravenous administration by using [123I]ZIET after 5 min; type: ADME, organism-based, Thyroid gland; settings: in vivo; summary of the method: as §1
[10] = system: Rattus norvegicus; test: Distribution of the radio labelled compound in cerebellum of rat brain after intravenous administration in presence of RTI-113 after 60 min; type: ADME, organism-based; settings: in vivo, 1 h
Summary of the method: (§4)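 Male Sprague–Dawley rats (200–250 g), ketamine/xylazine anesthesia, tail-vein cannula. Blocker (4 mg/kg) or nothing given 15 min before iv [123I]ZIET in 10% ethanol/saline. Killed 60 min post-tracer.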

[11] = system: Rattus norvegicus; test: Distribution of the radio labelled compound in thyroid of rat brain after intravenous administration in absence of blocker after 60 min; type: ADME, organism-based, Thyroid gland; settings: in vivo, 1 h; summary of the method: as §3
[12] = Ratio of radioactivity in frontal cortex of rat brain to that of rat cerebellum after intravenous administration after 30 min; type: functional; summary of the method: as §2
[13] = system: Rattus norvegicus; test: Distribution in brainstem of rat brain after intravenous administration by using [123I]ZIET after 30 min; type: ADME, organism-based; settings: in vivo, 0.5 h; summary of the method: as §1
[14] = Ratio of radioactivity in striatum of rat brain to that of rat cerebellum after intravenous administration after 120 min; type: functional; summary of the method: as §2
[15] = system: Rattus norvegicus; test: Distribution of the radio labelled compound in occipital cortex of rat brain after intravenous administration in presence of citalopram after 60 min; type: ADME, organism-based; settings: in vivo, 1 h; summary of the method: as §3
[16] = Ratio of radioactivity in rest of rat brain to that of rat cerebellum after intravenous administration after 30 min; type: functional; summary of the method: as §2
[17] = system: Rattus norvegicus; test: Distribution in cerebellum of rat brain after intravenous administration by using [123I]ZIET after 30 min; type: ADME, organism-based; settings: in vivo, 0.5 h; summary of the method: as §1
[18] = system: Rattus norvegicus; test: Distribution in striatum of rat brain after intravenous administration by using [123I]ZIET after 60 min; type: ADME, organism-based; settings: in vivo, 1 h; summary of the method: as §1
[19] = system: Rattus norvegicus; test: Distribution in thyroid of rat brain after intravenous administration by using [123I]ZIET after 120 min; type: ADME, organism-based, Thyroid gland; settings: in vivo, 2 h; summary of the method: as §1
[20] = system: Rattus norvegicus; test: Distribution of the radio labelled compound in occipital cortex of rat brain after intravenous administration in absence of blocker after 60 min; type: ADME, organism-based; settings: in vivo, 1 h; summary of the method: as §3
[21] = Ratio of radioactivity in brainstem of rat brain to that of rat cerebellum after intravenous administration after 5 min; type: functional; summary of the method: as §2
[22] = system: Rattus norvegicus; test: Distribution of the radio labelled compound in frontal cortex of rat brain after intravenous administration in presence of citalopram after 60 min; type: ADME, organism-based; settings: in vivo, 1 h; summary of the method: as §3
[23] = system: Rattus norvegicus; test: Distribution in rest of rat brain after intravenous administration by using [123I]ZIET after 5 min; type: ADME, organism-based; settings: in vivo; summary of the method: as §1
[24] = system: Rattus norvegicus; test: Distribution of the radio labelled compound in striatum of rat brain after intravenous administration in presence of citalopram after 60 min; type: ADME, organism-based; settings: in vivo, 1 h; summary of the method: as §3
[25] = Ratio of radioactivity in striatum of rat brain to that of rat cerebellum after intravenous administration after 5 min; type: functional; summary of the method: as §2
[26] = system: Rattus norvegicus; test: Distribution of the radio labelled compound in thyroid of rat brain after intravenous administration in presence of RTI-113 after 60 min; type: ADME, organism-based, Thyroid gland; settings: in vivo, 1 h; summary of the method: as §3
[27] = system: Rattus norvegicus; test: Distribution of the radio labelled compound in occipital cortex of rat brain after intravenous administration in presence of RTI-113 after 60 min; type: ADME, organism-based; settings: in vivo, 1 h; summary of the method: as §3
[28] = system: Rattus norvegicus; test: Distribution in thyroid of rat brain after intravenous administration by using [123I]ZIET after 30 min; type: ADME, organism-based, Thyroid gland; settings: in vivo, 0.5 h; summary of the method: as §1
[29] = system: Rattus norvegicus; test: Distribution of the radio labelled compound in hypothalamus of rat brain after intravenous administration in presence of citalopram after 60 min; type: ADME, organism-based; settings: in vivo, 1 h; summary of the method: as §3
[30] = system: Rattus norvegicus; test: Distribution of the radio labelled compound in striatum of rat brain after intravenous administration in absence of blocker after 60 min; type: ADME, organism-based; settings: in vivo, 1 h; summary of the method: as §3
[31] = Ratio of radioactivity in frontal cortex of rat brain to that of rat cerebellum after intravenous administration after 5 min; type: functional; summary of the method: as §2
[32] = system: Rattus norvegicus; test: Distribution of the radio labelled compound in frontal cortex of rat brain after intravenous administration in presence of RTI-113 after 60 min; type: ADME, organism-based; settings: in vivo, 1 h; summary of the method: as §3
[33] = system: Rattus norvegicus; test: Distribution of the radio labelled compound in brainstem of rat brain after intravenous administration in presence of reboxetine after 60 min; type: ADME, organism-based; settings: in vivo, 1 h; summary of the method: as §4
[34] = system: Rattus norvegicus; test: Distribution of the radio labelled compound in blood of rat brain after intravenous administration in absence of blocker after 60 min; type: ADME, organism-based; settings: in vivo, 1 h; summary of the method: as §4
[35] = Ratio of radioactivity in occipital cortex of rat brain to that of rat cerebellum after intravenous administration after 5 min; type: functional; summary of the method: as §2
[36] = system: Rattus norvegicus; test: Distribution of the radio labelled compound in rest of rat brain after intravenous administration in presence of citalopram after 60 min; type: ADME, organism-based; settings: in vivo, 1 h; summary of the method: as §3
[37] = system: Rattus norvegicus; test: Distribution of the radio labelled compound in cerebellum of rat brain after intravenous administration in absence of blocker after 60 min; type: ADME, organism-based; settings: in vivo, 1 h; summary of the method: as §4
[38] = Ratio of radioactivity in frontal cortex of rat brain to that of rat cerebellum after intravenous administration after 120 min; type: functional; summary of the method: as §2
[39] = system: Rattus norvegicus; test: Distribution in striatum of rat brain after intravenous administration by using [123I]ZIET after 120 min; type: ADME, organism-based; settings: in vivo, 2 h; summary of the method: as §1
[40] = system: Rattus norvegicus; test: Distribution of the radio labelled compound in striatum of rat brain after intravenous administration in presence of RTI-113 after 60 min; type: ADME, organism-based; settings: in vivo, 1 h; summary of the method: as §3
[41] = Ratio of radioactivity in rest of rat brain to that of rat cerebellum after intravenous administration after 5 min; type: functional; summary of the method: as §2
[42] = system: Rattus norvegicus; test: Distribution of the radio labelled compound in striatum of rat brain after intravenous administration in presence of reboxetine after 60 min; type: ADME, organism-based; settings: in vivo, 1 h; summary of the method: as §3
[43] = system: Rattus norvegicus; test: Distribution of the radio labelled compound in frontal cortex of rat brain after intravenous administration in absence of blocker after 60 min; type: ADME, organism-based; settings: in vivo, 1 h; summary of the method: as §3
[44] = system: Rattus norvegicus; test: Distribution of the radio labelled compound in rest of rat brain after intravenous administration in presence of RTI-113 after 60 min; type: ADME, organism-based; settings: in vivo, 1 h; summary of the method: as §3

COC(=O)C1C(c2ccc(/C=C\[123I])cc2)CC2CCC1N2C (centres undefined)
Activity [1]: 0.53
Ratio [2]: 3
Activity [3]: 0.17
Activity [4]: 0.72
Ratio [5]: 2.3
Ratio [6]: 2.8
Activity [7]: 0.6
Activity [8]: 0.1
Activity [9]: 0.08
Activity [10]: 0.13
Activity [11]: 0.54
Ratio [12]: 2
Activity [13]: 0.65
Ratio [14]: 3.7
Activity [15]: 0.2
Ratio [16]: 1.6
Activity [17]: 0.42
Activity [18]: 0.71
Activity [19]: 2.12
Activity [20]: 0.46
Ratio [21]: 1
Activity [22]: 0.21
Activity [23]: 0.38
Activity [24]: 0.26
Ratio [25]: 1.1
Activity [26]: 1.01
Activity [27]: 0.42
Activity [28]: 0.74
Activity [29]: 0.2
Activity [30]: 0.42
Ratio [31]: 1.3
Activity [32]: 0.49
Activity [33]: 0.36
Activity [34]: 0.22
Ratio [35]: 1.3
Activity [36]: 0.18
Activity [37]: 0.15
Ratio [38]: 3.4
Activity [39]: 0.52
Activity [40]: 0.45
Ratio [41]: 1.1
Activity [42]: 0.45
Activity [43]: 0.53
Activity [44]: 0.36
